Key:
[1] = molecular target: T1, Substance-K receptor (Homo sapiens, UniProt P21452); test: Binding affinity to the NK2 receptor assayed by displacement of [125I]-Neurokinin A
T1 sequence (P21452 whole entry): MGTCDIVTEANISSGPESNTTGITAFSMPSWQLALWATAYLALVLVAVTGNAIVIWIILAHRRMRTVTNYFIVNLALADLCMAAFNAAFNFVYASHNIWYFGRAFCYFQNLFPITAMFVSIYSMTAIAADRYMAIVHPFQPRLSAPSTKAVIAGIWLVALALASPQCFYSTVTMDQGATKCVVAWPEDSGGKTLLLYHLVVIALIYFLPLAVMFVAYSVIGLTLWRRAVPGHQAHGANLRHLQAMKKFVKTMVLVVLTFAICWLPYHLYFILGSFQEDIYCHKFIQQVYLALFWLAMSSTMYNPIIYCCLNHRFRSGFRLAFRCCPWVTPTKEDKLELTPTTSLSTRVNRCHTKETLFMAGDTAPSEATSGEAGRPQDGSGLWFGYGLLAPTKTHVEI
Method in brief: (§1)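 Cloned human NK2 or NK3 receptors stably expressed in CHO cells. Radioligand displacement with [125I]neurokinin A for NK2 and [125I]Bolton-Hunter labeled eledoisin for NK3; IC50 reported.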

[2] = molecular target: T2, Neuromedin-K receptor (Homo sapiens, UniProt P29371); test: Affinity to NK3 receptors assayed by displacement of [125I]-Bolton-Hunter labeled eledoisin radioligand; method in brief: as §1
T2 sequence (P29371 whole entry): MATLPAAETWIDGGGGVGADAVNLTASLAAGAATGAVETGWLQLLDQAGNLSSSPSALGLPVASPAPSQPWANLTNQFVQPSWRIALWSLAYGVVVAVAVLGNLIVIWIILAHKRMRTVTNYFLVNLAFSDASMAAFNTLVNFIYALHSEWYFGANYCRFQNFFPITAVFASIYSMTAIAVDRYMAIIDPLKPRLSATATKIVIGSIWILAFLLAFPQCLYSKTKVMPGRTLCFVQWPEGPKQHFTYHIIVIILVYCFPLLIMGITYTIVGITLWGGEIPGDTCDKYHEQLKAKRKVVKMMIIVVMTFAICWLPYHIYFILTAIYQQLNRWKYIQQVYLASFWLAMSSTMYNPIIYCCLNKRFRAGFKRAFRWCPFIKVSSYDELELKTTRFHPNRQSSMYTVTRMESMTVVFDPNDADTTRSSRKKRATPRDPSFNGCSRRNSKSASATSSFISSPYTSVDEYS

[3] = molecular target: Substance-P receptor (Homo sapiens, UniProt P25103); test: Binding affinity towards cloned neurokinin 1 receptor, based on the displacement of [125I]-labeled substance P
Sequence of Substance-P receptor (P25103 whole entry): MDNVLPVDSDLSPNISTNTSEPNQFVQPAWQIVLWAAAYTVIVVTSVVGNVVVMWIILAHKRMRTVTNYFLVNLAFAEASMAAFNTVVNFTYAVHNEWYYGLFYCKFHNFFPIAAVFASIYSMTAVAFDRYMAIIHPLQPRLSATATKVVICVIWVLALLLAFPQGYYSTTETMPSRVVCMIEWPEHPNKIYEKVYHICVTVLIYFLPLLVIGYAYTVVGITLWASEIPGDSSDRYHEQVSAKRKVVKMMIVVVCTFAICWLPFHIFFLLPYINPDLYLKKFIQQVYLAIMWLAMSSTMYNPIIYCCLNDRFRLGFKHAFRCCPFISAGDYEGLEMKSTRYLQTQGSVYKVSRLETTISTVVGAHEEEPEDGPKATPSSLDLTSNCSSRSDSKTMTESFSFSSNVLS

[4] = species: Cavia porcellus; test: animal or person; settings: po, read-out: Inhibition
[5] = species: Cavia porcellus; test: Inhibitory dose against substance P induced extravasation in the guinea pig; settings: read-out: ID50

| Structure (SMILES) | IC50 [1] [µM] | IC50 [2] [µM] | IC50 [3] [µM] | inhibition in vivo at 30 mg/kg [4] [%] | ED50 [5] [mg/kg] |
| --- | --- | --- | --- | --- | --- |
| Cc1cc(C)cc(COC(=O)[C@H](Cc2c[nH]c3ccccc23)N(C)C)c1 | > 5 | > 5 |  |  |  |
| CCN[C@@H](Cc1c[nH]c2ccccc12)C(=O)OCc1ccccc1 | > 5 | > 5 |  |  |  |
| CC(=O)N[C@@H](Cc1ccc2ccccc2c1)C(=O)OCc1cc(C)cc(C)c1 | > 5 | > 5 | 0.138 |  |  |
| O=C(N[C@@H](Cc1c[nH]c2ccccc12)C(=O)OCc1ccccc1C(F)(F)F)c1ccccc1 | > 5 | > 5 | 0.183 |  |  |
| Cc1cc(C)cc(COC(=O)[C@H](Cc2c[nH]c3ccccc23)[N+](C)(C)C)c1 | > 5 | > 5 |  |  |  |
| O=C(N[C@@H](Cc1c[nH]c2ccccc12)C(=O)OCc1cc(C(F)(F)F)cc(C(F)(F)F)c1)c1ccccc1 | > 5 | > 5 | 0.0027 |  |  |
| COc1ccc(COC(=O)[C@H](Cc2c[nH]c3ccccc23)NC(=O)c2ccccc2)cc1 | > 5 | > 5 | 5.5 |  |  |
| CC(C)(C)OC(=O)N[C@@H](Cc1c[nH]c2ccccc12)C(=O)OCc1ccccc1 | > 5 | > 5 |  |  |  |
| CC(=O)N[C@@H](Cc1ccc(Cl)c(Cl)c1)C(=O)OCc1cc(C)cc(C)c1 (racemic) | > 5 | > 5 | 0.03 |  |  |
| CC(=O)N[C@@H](Cc1n[nH]c2ccccc12)C(=O)OCc1cc(C(F)(F)F)cc(C(F)(F)F)c1 (racemic) | > 5 | > 5 | 0.197 |  |  |
| CC(=O)N[C@@H](Cc1csc2ccccc12)C(=O)OCc1cc(C(F)(F)F)cc(C(F)(F)F)c1 (racemic) [L-709400] | > 5 | > 5 | 0.008 |  |  |
| Cc1cc(C)cc(COC(=O)C(Cc2c[nH]c3ccccc23)NC(=O)c2ccccc2)c1 (single isomer, unassigned) | > 5 | > 5 |  |  |  |
| CC(=O)N[C@@H](Cc1c[nH]c2ccccc12)C(=O)OCc1cc(C)cc(C)c1 [L-708568] | > 5 | > 5 |  |  |  |
| CC(=O)N[C@@H](Cc1c[nH]c2ccccc12)C(=O)OCc1cc(C(F)(F)F)cc(C(F)(F)F)c1 [L-732138] | > 5 | > 5 |  | 22 | 8 |

Further lines, with some results ahead:

| IC50 [1] [µM] | IC50 [2] [µM] | IC50 [3] [µM] | Structure (SMILES) | inhibition in vivo at 30 mg/kg [4] [%] | ED50 [5] [mg/kg] |
| --- | --- | --- | --- | --- | --- |
| > 5 | > 5 | 0.433 | CC(=O)N[C@@H](Cc1ccccc1)C(=O)OCc1cc(C)cc(C)c1 |  |  |
| > 5 | > 5 | 2.15 | O=C(N[C@@H](Cc1c[nH]c2ccccc12)C(=O)OCc1ccc(C(F)(F)F)cc1)c1ccccc1 |  |  |
| > 5 | > 5 | 0.087 | COC(=O)N[C@@H](Cc1c[nH]c2ccccc12)C(=O)OCc1cc(C)cc(C)c1 |  |  |
| > 5 | > 5 | 0.153 | CC(=O)N[C@@H](Cc1cccc2ccccc12)C(=O)OCc1cc(C)cc(C)c1 |  |  |
| > 5 | > 5 | 0.103 | CNC(=O)N[C@@H](Cc1c[nH]c2ccccc12)C(=O)OCc1cc(C)cc(C)c1 |  |  |
| > 5 | > 5 |  | O=C(N[C@@H](Cc1c[nH]c2ccccc12)C(=O)OCc1ccccc1Cl)c1ccccc1 |  |  |
| > 5 | > 5 | 0.76 | COc1cccc(COC(=O)[C@H](Cc2c[nH]c3ccccc23)NC(=O)c2ccccc2)c1 |  |  |
| > 5 | > 5 |  | COc1ccccc1COC(=O)[C@H](Cc1c[nH]c2ccccc12)NC(=O)OC(C)(C)C |  |  |
| > 5 | > 5 |  | Cc1cc(C)cc(COC(=O)[C@H](Cc2c[nH]c3ccccc23)NC(=O)OC(C)(C)C)c1 |  |  |
| > 5 | > 5 | 0.062 | O=C(N[C@@H](Cc1c[nH]c2ccccc12)C(=O)OCc1cccc(C(F)(F)F)c1)c1ccccc1 |  |  |
| > 5 | > 5 | 0.022 | Cc1cc(C)cc(COC(=O)[C@H](Cc2c[nH]c3ccccc23)NC(=O)c2ccccc2)c1 |  |  |
| > 5 | > 5 |  | N[C@@H](Cc1c[nH]c2ccccc12)C(=O)OCc1ccccc1 |  |  |
| > 5 | > 5 |  | Cc1cc(C)cc(COC(=O)[C@@H](N)Cc2c[nH]c3ccccc23)c1 |  |  |
| > 5 | > 5 | 0.243 | O=C(N[C@@H](Cc1c[nH]c2ccccc12)C(=O)OCc1ccc(Cl)cc1)c1ccccc1 |  |  |
| > 5 | > 5 | > 0.1 | COc1ccccc1COC(=O)[C@H](Cc1c[nH]c2ccccc12)NC(=O)c1ccccc1 |  |  |
| > 5 | > 5 | 1.05 | O=C(N[C@@H](Cc1c[nH]c2ccccc12)C(=O)OCc1cccc(Cl)c1)c1ccccc1 |  |  |

Reference: ChEMBL document CHEMBL1127818, “Identification of L-tryptophan derivatives with potent and selective antagonist activity at the NK1 receptor” (J Med Chem, 1994)
